Converted amounts (≈) assume the structure as drawn. The source made the active and inactive calls. The rule behind the calls is not given here.
Assays:
Felid alphaherpesvirus 1 = test: Antiviral activity against Feline herpesvirus infected in cat CRFK cells assessed as inhibition of virus-induced cytopathicity; assay type: functional, organism-based
Procedure, shortened: (§1)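 Confluent monolayers (HEL, Vero, HeLa or CrFK, as applicable) were inoculated with 100 CCID50 of virus, with 1 CCID50 being the dose that infects 50% of cultures. Infection ran in the presence of varying compound concentrations. Inhibition of virus-induced cytopathicity was scored against infected cultures left untreated.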

[1] = Selectivity index, ratio of CC50 for cat CRFK cells to IC50 for chloroquine-resistant asexual erythrocytic stage of Plasmodium falciparum Dd2; assay type: functional
Procedure, shortened: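 Ratio of CRFK CC50 (μM) to Dd2 IC50 […]. CC50 is the 50% cytotoxic concentration in feline kidney CRFK cells, measured as cell viability by colorimetric formazan-based MTS assay. Dd2 IC50 is from the parasite LDH growth-inhibition assay.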

Human betaherpesvirus 5 [2] = test: Antiviral activity against Cytomegalovirus Davis infected in HEL cells assessed as inhibition of virus-induced cytopathicity; assay type: functional, organism-based
Human alphaherpesvirus 2 = test: Antiviral activity against HSV-2 G infected in HEL cells assessed as inhibition of virus-induced cytopathicity; assay type: functional, organism-based; conditions: strain G; procedure, shortened: as §1
Plasmodium falciparum [3] = test: Antiplasmodial activity against chloroquine-resistant asexual erythrocytic stage of Plasmodium falciparum Dd2 assessed as parasite growth inhibition by lactate dehydrogenase assay; assay type: functional, organism-based
Procedure, shortened: (§2)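 Parasite lactate dehydrogenase assay (modified Makler method). Samples held as 20 mg/mL stocks in DMSO, diluted on test day. Full dose-response: starting at 10 μg/mL, 2-fold serial dilution in complete medium over 10 concentrations down to 0.02 μg/mL. Chloroquine, artesunate and MMV390048 served as references. IC50 from nonlinear dose-response curve fitting; mean of three independent experiments.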

[4] = test system: Mammalian orthoreovirus 1; test: Antiviral activity against Reovirus 1 infected in African green monkey Vero cells assessed as inhibition of virus-induced cytopathicity; assay type: functional, organism-based; procedure, shortened: as §1
Feline coronavirus = test: Antiviral activity against Feline coronavirus infected in cat CRFK cells assessed as inhibition of virus-induced cytopathicity; assay type: functional, organism-based; procedure, shortened: as §1
Human alphaherpesvirus 1 [5] = test: Antiviral activity against thymidine kinase-negative acyclovir-resistant HSV-1 KOS infected in HEL cells assessed as inhibition of virus-induced cytopathicity; assay type: functional, organism-based
Procedure, shortened: (§3)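 Confluent monolayers in 96-well plates were inoculated with 100 CCID50 of virus in the presence of varying concentrations of compound. Read-out was inhibition of virus-induced cytopathicity, compared with untreated infected cultures. Cytotoxicity was judged microscopically or by MTT viability staining.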

Plasmodium falciparum [6] = test: Antiplasmodial activity against chloroquine-sensitive asexual erythrocytic stage of Plasmodium falciparum D10 assessed as parasite growth inhibition by lactate dehydrogenase assay; assay type: functional, organism-based; procedure, shortened: as §2
Coxsackievirus B4 [7] = test: Antiviral activity against Coxsackievirus B4 infected in human HeLa cells assessed as inhibition of virus-induced cytopathicity; assay type: functional, organism-based; procedure, shortened: as §1
[8] = test system: Vesicular stomatitis virus; test: Antiviral activity against Vesicular stomatitis virus infected in human HeLa cells assessed as inhibition of virus-induced cytopathicity; assay type: functional, organism-based; procedure, shortened: as §3
Human betaherpesvirus 5 [9] = test: Antiviral activity against Cytomegalovirus AD169 infected in HEL cells assessed as inhibition of virus-induced cytopathicity; assay type: functional, organism-based
[10] = test system: Vesicular stomatitis virus; test: Antiviral activity against Vesicular stomatitis virus infected in HEL cells assessed as inhibition of virus-induced cytopathicity; assay type: functional, organism-based; procedure, shortened: as §3
Coxsackievirus B4 [11] = test: Antiviral activity against Coxsackievirus B4 infected in African green monkey Vero cells assessed as inhibition of virus-induced cytopathicity; assay type: functional, organism-based; procedure, shortened: as §1
Influenza A virus H3N2 = test: Antiviral activity against Influenza A virus H3N2 infected in MDCK cells assessed as inhibition of virus-induced cytopathicity; assay type: functional, organism-based; procedure, shortened: as §3
Human alphaherpesvirus 1 [12] = test: Antiviral activity against HSV-1 KOS infected in HEL cells assessed as inhibition of virus-induced cytopathicity; assay type: functional, organism-based; procedure, shortened: as §1
[13] = n-octanol-PBS buffer distribution coefficient, log D of the compound at pH 7.4 after 24 hrs by HPLC analysis; assay type: physicochemical
[14] = Solubility of the compound in octanol at pH 7.4 by HPLC analysis; assay type: physicochemical
[15] = Aqueous solubility of the compound in PBS buffer at pH 7.4 after 24 hrs by HPLC analysis; assay type: physicochemical; conditions: pH 7.4, 24 h
Human respirovirus 3 = test: Antiviral activity against parainfluenza virus 3 infected in African green monkey Vero cells assessed as inhibition of virus-induced cytopathicity; assay type: functional, organism-based; procedure, shortened: as §1
Influenza A virus = test: Antiviral activity against influenza A virus H1N1 infected in MDCK cells assessed as inhibition of virus-induced cytopathicity; assay type: functional, organism-based; procedure, shortened: as §3
Sindbis virus = test: Antiviral activity against Sindbis virus infected in African green monkey Vero cells assessed as inhibition of virus-induced cytopathicity; assay type: functional, organism-based
[16] = test system: Respiratory syncytial virus; test: Antiviral activity against Respiratory syncytial virus infected in human HeLa cells assessed as inhibition of virus-induced cytopathicity; assay type: functional, organism-based; procedure, shortened: as §1
[17] = Cytotoxicity against cat CRFK cells assessed as cell viability by MTS assay; assay type: cell-based, Felis catus
Procedure, shortened: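 CRFK cells were exposed to varying sample concentrations. Cell viability was measured with the colorimetric formazan-based MTS assay, and the 50% cytotoxic concentration (CC50) was derived from it.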

Vaccinia virus = test: Antiviral activity against Vaccinia virus infected in HEL cells assessed as inhibition of virus-induced cytopathicity; assay type: functional, organism-based; conditions: Orthopoxvirus vaccinia; procedure, shortened: as §3
Punta Toro virus = test: Antiviral activity against Punta Toro virus infected in African green monkey Vero cells assessed as inhibition of virus-induced cytopathicity; assay type: functional, organism-based; procedure, shortened: as §1
[18] = Cytotoxicity against human HeLa cells assessed as alteration of cell morphology by microscopic analysis; assay type: cell-based; conditions: read-out: MIC
Procedure, shortened: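 Cells (Vero, HEL, MDCK or HeLa) were exposed to a range of sample concentrations. The value reported is the concentration required to cause a microscopically detectable alteration of normal cell morphology.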

Human alphaherpesvirus 3 = test: Antiviral activity against Varicella-zoster virus infected in HEL cells assessed as inhibition of virus-induced cytopathicity; assay type: functional, organism-based

Structure (SMILES)	inhibition (Felid alphaherpesvirus 1)	inhibition (Human betaherpesvirus 5 [2])	inhibition (Human alphaherpesvirus 2)	inhibition [4]	inhibition (Feline coronavirus)	inhibition (Human alphaherpesvirus 1 [5])	IC50 (Plasmodium falciparum [6]) [µM]	inhibition (Coxsackievirus B4 [7])	inhibition [8]	inhibition (Human betaherpesvirus 5 [9])	inhibition [10]	inhibition (Coxsackievirus B4 [11])	inhibition (Influenza A virus H3N2)	inhibition (Human alphaherpesvirus 1 [12])	logD at 24 h [13]	solubility [14] [µM]	solubility [15] [µM]	inhibition (Human respirovirus 3)	inhibition (Influenza A virus)	inhibition (Sindbis virus)	other results
Clc1ccc2c(NCCNc3nccc(Cl)n3)ccnc2c1	inactive	inactive	inactive	inactive	inactive	inactive	2.51	inactive	inactive	inactive	inactive	inactive	inactive	inactive	0.501	2.85 (≈ 0.952 µg/mL)	0.9 (≈ 0.301 µg/mL)	inactive	inactive	inactive	Ratio CC50/IC50 [1]: >12.53; IC50 (Plasmodium falciparum [3]): 7.68 µM; inhibition [16]: inactive; CC50 [17]: > 100 µM; inhibition (Vaccinia virus): inactive; inhibition (Punta Toro virus): inactive; MCC [18]: > 100 µM; inhibition (Human alphaherpesvirus 3): inactive
Clc1ccc2c(NCCCNc3nccc(N4CCOCC4)n3)ccnc2c1	inactive	inactive	inactive	inactive	inactive	inactive	0.055	inactive	inactive	inactive	inactive	inactive	inactive	inactive	0.257	0.95 (≈ 0.379 µg/mL)	0.53 (≈ 0.211 µg/mL)	inactive	inactive	inactive	Ratio CC50/IC50 [1]: >632; IC50 (Plasmodium falciparum [3]): 0.158 µM; inhibition [16]: inactive; CC50 [17]: > 100 µM; inhibition (Vaccinia virus): inactive; inhibition (Punta Toro virus): inactive; MCC [18]: > 100 µM; inhibition (Human alphaherpesvirus 3): inactive
Clc1ccc2c(NCCCCCCCCCCCCNc3nccc(Cl)n3)ccnc2c1	inactive	inactive	inactive	inactive	inactive	inactive	4.31	inactive	inactive	inactive	inactive	inactive	inactive	inactive	2.59	19.4 (≈ 9.2 µg/mL)	0.05 (≈ 0.0237 µg/mL)	inactive	inactive	inactive	inhibition [16]: inactive; CC50 [17]: 19 µM; inhibition (Vaccinia virus): inactive; inhibition (Punta Toro virus): inactive; MCC [18]: 20 µM; inhibition (Human alphaherpesvirus 3): inactive

Source: ChEMBL document CHEMBL3112527, “Quinoline-pyrimidine hybrids: synthesis, antiplasmodial activity, SAR, and mode of action studies” (J Med Chem, 2014)
